In ChEMBL document CHEMBL1152770, “Inhibitors of hepatitis C virus polymerase: synthesis and biological characterization of unsymmetrical dialkyl-hydroxynaphthalenoyl-benzothiadiazines” (J Med Chem, 2009):
One block for each compound: values may come before it.

Columns and labels:
[1] = Inhibition of HCV isolate H77 NS5B polymerase after 3 hrs by scintillation counting
[2] = Inhibition of HCV isolate BK NS5B polymerase after 3 hrs by scintillation counting
[3] = Aqueous solubility in 50 mM phosphate buffer at pH 7.4; type: physicochemical
In short: (§1)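 Equilibrium solubility in PEG 400, in 50 mM citrate buffer pH 4 or in 50 mM phosphate buffer pH 7.4. Buffers brought to ionic strength 0.155 M with NaCl. Vials rotated at 25 °C for 4 days, final pH measured, then supernatant assayed by reverse-phase HPLC at 262 nm against a linear standard curve.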

[4] = n-Octanol-phosphate buffer distribution coefficient, log D at pH 7.4; type: physicochemical
In short: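 Compound was dissolved in n-octanol and mixed with 50 mM phosphate buffer, isotonic with NaCl, pH 7.4. The mixture was tumbled at 25 °C, 25 rpm, for 2-3 days, then centrifuged to split the phases. Each phase was assayed by reverse-phase HPLC (UV 262 nm) against a linear standard curve. D is the octanol/buffer concentration ratio.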

[5] = Solubility in polyethylene glycol 400 at 25 deg C; type: physicochemical
In short: as §1

[6] = Plasma clearance in dog at 5 mg/kg, iv; type: ADME, organism-based, Canis lupus familiaris; parameters: dose 5 mg/kg, route intravenous
In short: (§2)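 Vehicle DMSO:PEG400 (10:90, v/v). Dosing at 5 mg/kg in rat and monkey; dog 5 mg/kg or 2.5 mg/kg. Protein precipitation with acetonitrile, then LC-MS/MS in negative-ion MRM (m/z 516.2→437.0) against spiked standards with internal standard.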

[7] = Volume of distribution at steady state in dog at 5 mg/kg, iv; type: ADME, organism-based, Canis lupus familiaris; parameters: dose 5 mg/kg, route intravenous; settings: in vivo, read-out: Vdss
In short: (§3)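 Single intravenous dose. Heparinized plasma sampled at 0.1, 0.25, 0.5, 1, 2, 4, 6, 9, 12 and 24 h, plus 3 and 15 h in dog. Drug was isolated by acetonitrile protein precipitation and quantified by LC-MS in negative-ion MRM mode (m/z 516.2→437.0) against an internal standard. Concentrations came from unweighted linear regression of spiked standards.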

Hepatitis C virus [8] = assay: Antiviral activity against HCV 1a containing chimeric genotype 1a-H77/1b-con1 subgenom in human Huh7 cells assessed as reduction in viral RNA after 4 days by RT-PCR; settings: subtype 1a, Huh-7, 96 h
[9] = Plasma clearance in monkey at 5 mg/kg, iv; type: ADME, organism-based, Macaca mulatta; parameters: dose 5 mg/kg, route intravenous; settings: rhesus monkey
In short: as §2

[10] = Metabolic stability in dog liver microsomes assessed as intrinsic clearance; type: ADME, Canis lupus familiaris, Microsome
[11] = Elimination half life in monkey at 5 mg/kg, iv; type: ADME, organism-based, Macaca mulatta; parameters: dose 5 mg/kg, route intravenous; settings: rhesus monkey, in vivo, read-out: beta t1/2 (converted)
In short: as §2

Hepatitis C virus [12] = assay: Ratio of EC50 for HCV isolate Con1 in presence of 40% human serum to EC50 for HCV isolate Con1; type: functional, Hepacivirus hominis
In short: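 Genotype 1b-con1 subgenomic replicon in Huh-7 cells. Four-day incubation with inhibitor in medium with 5% FBS, with or without 40% human serum. EC50 from the fall in HCV RNA copy number by real-time PCR. Ratio is EC50 with serum over EC50 without.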

[13] = Terminal phase volume of distribution in dog at 5 mg/kg, iv; type: ADME, organism-based, Canis lupus familiaris; parameters: dose 5 mg/kg, route intravenous; settings: in vivo, read-out: Vbeta
In short: as §2

[14] = Drug level in rat liver at 5 mg/kg, po after 6 hrs; type: ADME, organism-based; parameters: dose 5 mg/kg, route oral; settings: read-out: Drug uptake
In short: (§4)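 Rats dosed orally at 5 mg/kg, four groups, sacrificed at 6 and 12 h. Plasma and liver homogenate extracted by acetonitrile protein precipitation with internal standard and quantified by LC-MS (negative-ion MRM). Liver/plasma ratio taken from the two concentrations.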

[15] = AUC in rat at 5 mg/kg, iv; type: ADME, organism-based; parameters: dose 5 mg/kg, route intravenous; settings: plasma
In short: as §2

[16] = Metabolic stability in monkey hepatocytes assessed as intrinsic clearance; type: ADME, cell-based, Macaca mulatta, Liver, Hepatocyte; settings: rhesus monkey
[17] = Volume of distribution at steady state in monkey at 5 mg/kg, iv; type: ADME, organism-based, Macaca mulatta; parameters: dose 5 mg/kg, route intravenous; settings: rhesus monkey, in vivo, read-out: Vdss
In short: as §3

[18] = Metabolic stability in rat liver microsomes assessed as intrinsic clearance; type: ADME, Microsome
Hepatitis C virus [19] = assay: Antiviral activity against HCV isolate Con1 in human Huh7 cells assessed as reduction in viral RNA after 4 days by RT-PCR; settings: isolate Con1, Huh-7, 96 h
[20] = Metabolic stability in dog hepatocytes assessed as intrinsic clearance; type: ADME, cell-based, Canis lupus familiaris, Liver, Hepatocyte
[21] = Elimination half life in rat at 5 mg/kg, iv; type: ADME, organism-based; parameters: dose 5 mg/kg, route intravenous; settings: in vivo, read-out: beta t1/2 (converted)
In short: as §2

[22] = Volume of distribution at steady state in rat at 5 mg/kg, iv; type: ADME, organism-based; parameters: dose 5 mg/kg, route intravenous; settings: in vivo, read-out: Vdss
In short: as §3

[23] = AUC in dog at 5 mg/kg, iv; type: ADME, organism-based, Canis lupus familiaris; parameters: dose 5 mg/kg, route intravenous; settings: plasma
In short: as §2

[24] = AUC in monkey at 5 mg/kg, iv; type: ADME, organism-based, Macaca mulatta; parameters: dose 5 mg/kg, route intravenous; settings: rhesus monkey, plasma
In short: as §2

[25] = Plasma clearance in rat at 5 mg/kg, iv; type: ADME, organism-based; parameters: dose 5 mg/kg, route intravenous
In short: as §2

[26] = Drug level in rat liver at 5 mg/kg, po after 12 hrs; type: ADME, organism-based; parameters: dose 5 mg/kg, route oral; settings: read-out: Drug uptake
In short: as §4

[27] = Terminal phase volume of distribution in monkey at 5 mg/kg, iv; type: ADME, organism-based, Macaca mulatta; parameters: dose 5 mg/kg, route intravenous; settings: rhesus monkey, in vivo, read-out: Vbeta
In short: as §3

[28] = Metabolic stability in monkey liver microsomes assessed as intrinsic clearance; type: ADME, Macaca mulatta, Microsome; settings: rhesus monkey
[29] = Cytotoxicity against human HuH7 cells by MTT assay; type: cell-based, Huh-7; settings: read-out: TD50 (the source's name)
In short: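 Cytotoxicity in Huh-7 replicon cultures measured by MTT colorimetric assay after the four-day incubation.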

[30] = Elimination half life in dog at 5 mg/kg, iv; type: ADME, organism-based, Canis lupus familiaris; parameters: dose 5 mg/kg, route intravenous; settings: in vivo, read-out: beta t1/2 (converted)
In short: as §2

[31] = Terminal phase volume of distribution in rat at 5 mg/kg, iv; type: ADME, organism-based; parameters: dose 5 mg/kg, route intravenous; settings: in vivo, read-out: Vbeta
In short: as §3

[32] = Metabolic stability in human liver microsomes assessed as intrinsic clearance; type: ADME, Microsome
Hepatocyte [33] = assay: Metabolic stability in human hepatocytes assessed as intrinsic clearance; type: ADME, cell-based, Liver
Hepatocyte [34] = assay: Metabolic stability in rat hepatocytes assessed as intrinsic clearance; type: ADME, cell-based, Liver

IC50 [1]: 624 nM
IC50 [2]: 2300 nM
Structure (SMILES): CC(C)CC[C@]1(C)C(=O)C(C2=NS(=O)(=O)c3cc(NS(C)(=O)=O)ccc3N2)=C(O)c2ccccc21

solubility [3]: < 0.07 µg/mL
logD [4]: 1.45
solubility [5]: > 191.8 mg/mL
Structure (SMILES): CS(=O)(=O)Nc1ccc2c(c1)S(=O)(=O)N=C(c1c([O-])c3ccccc3n(NC3CCC3)c1=O)N2.[Na+]

Structure (SMILES): CC(C)CC[C@@]1(C)C(=O)C(C2=NS(=O)(=O)c3cc(NS(C)(=O)=O)ccc3N2)=C([O-])c2ccccc21.[Na+]
clearance [6]: 7.33 mL/min/kg
Vd [7]: 1.1 L/kg
EC50 (Hepatitis C virus [8]): 11 nM
IC50 [1]: 1.3 nM
IC50 [2]: 0.9 nM
clearance [9]: 8.5 mL/min/kg
microsomal CLint [10]: 3.5 µL/min/mg
half-life [11]: 0.7 h
Ratio EC50 (Hepatitis C virus [12]): 14
Vd [13]: 1.74 L/kg
concentration at 6 h [14]: 3800 ng/g
AUC [15]: 5200 ng·h/mL
CL [16]: 29.2 µL/min/mg
Vd [17]: 0.19 L/kg
microsomal CLint [18]: 36.3 µL/min/mg
EC50 (Hepatitis C virus [19]): 3 nM
CL [20]: 2.2 µL/min/mg
half-life [21]: 1.2 h
Vd [22]: 1.72 L/kg
AUC [23]: 11800 ng·h/mL
AUC [24]: 10200 ng·h/mL
clearance [25]: 16 mL/min/kg
concentration at 12 h [26]: 1430 ng/g
Vd [27]: 0.5 L/kg
microsomal CLint [28]: 62 µL/min/mg
CC50 [29]: 35300 nM
half-life [30]: 2.7 h
Vd [31]: 1.97 L/kg
microsomal CLint [32]: 29.6 µL/min/mg
CL (Hepatocyte [33]): 6.8 µL/min/mg
CL (Hepatocyte [34]): 9 µL/min/mg

IC50 [1]: 444 nM
IC50 [2]: 518 nM
Structure (SMILES): CC(C)(C)CC[C@]1(C)C(=O)C(C2=NS(=O)(=O)c3cc(NS(C)(=O)=O)ccc3N2)=C(O)c2ccccc21
